A short description of data set [1]: LHQW components in human plasma after repeated oral dosing. In kind it is in vivo. The conditions noted are these: after repeated oral administration of LHQW capsule, semi-quantitative.
For data set [2], the target named is T1, ACE2 (Homo sapiens, UniProt Q9BYF1). Put plainly: Test of ACE2 inhibitory activity. The class given is biochemical. The essentials: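 ACE2 inhibition was measured with a commercial inhibitor screening kit following the supplier's instructions. Each data point was run in duplicate and reported as the mean value. IC50 came from nonlinear curve fitting.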
Target sequence in this assay (Q9BYF1 18-805): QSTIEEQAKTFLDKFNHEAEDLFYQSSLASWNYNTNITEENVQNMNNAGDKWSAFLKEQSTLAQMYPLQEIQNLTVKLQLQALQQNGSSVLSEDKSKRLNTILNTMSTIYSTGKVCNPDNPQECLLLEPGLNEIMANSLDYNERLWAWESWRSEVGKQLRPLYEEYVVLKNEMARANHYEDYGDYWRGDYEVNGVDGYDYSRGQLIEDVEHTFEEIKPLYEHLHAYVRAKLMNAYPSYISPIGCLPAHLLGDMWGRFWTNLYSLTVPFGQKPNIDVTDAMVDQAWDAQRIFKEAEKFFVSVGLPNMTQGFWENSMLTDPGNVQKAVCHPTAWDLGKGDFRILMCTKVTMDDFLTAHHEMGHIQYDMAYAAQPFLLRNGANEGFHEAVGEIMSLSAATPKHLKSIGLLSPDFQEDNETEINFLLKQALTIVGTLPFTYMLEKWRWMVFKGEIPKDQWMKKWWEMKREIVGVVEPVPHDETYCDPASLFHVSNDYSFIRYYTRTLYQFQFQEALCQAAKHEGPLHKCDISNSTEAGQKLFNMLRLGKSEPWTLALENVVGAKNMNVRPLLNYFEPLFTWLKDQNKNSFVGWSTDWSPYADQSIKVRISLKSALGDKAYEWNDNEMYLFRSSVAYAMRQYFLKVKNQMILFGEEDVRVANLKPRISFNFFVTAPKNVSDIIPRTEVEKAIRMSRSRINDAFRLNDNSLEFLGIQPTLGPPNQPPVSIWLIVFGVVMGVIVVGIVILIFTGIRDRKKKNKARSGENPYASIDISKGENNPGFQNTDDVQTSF
Data set [3] addresses T1, ACE2. The data set can be described thus: SPR analysis of affinity to ACE2 recombinant protein. The class given is binding. As to conditions: for Rmax: SPR fit; for χ^2: SPR fit quality; for Kd: SPR, steady-state affinity model (1:1), 0.024 to 50 μmol/L.
Target sequence in this assay (Q9BYF1 18-740): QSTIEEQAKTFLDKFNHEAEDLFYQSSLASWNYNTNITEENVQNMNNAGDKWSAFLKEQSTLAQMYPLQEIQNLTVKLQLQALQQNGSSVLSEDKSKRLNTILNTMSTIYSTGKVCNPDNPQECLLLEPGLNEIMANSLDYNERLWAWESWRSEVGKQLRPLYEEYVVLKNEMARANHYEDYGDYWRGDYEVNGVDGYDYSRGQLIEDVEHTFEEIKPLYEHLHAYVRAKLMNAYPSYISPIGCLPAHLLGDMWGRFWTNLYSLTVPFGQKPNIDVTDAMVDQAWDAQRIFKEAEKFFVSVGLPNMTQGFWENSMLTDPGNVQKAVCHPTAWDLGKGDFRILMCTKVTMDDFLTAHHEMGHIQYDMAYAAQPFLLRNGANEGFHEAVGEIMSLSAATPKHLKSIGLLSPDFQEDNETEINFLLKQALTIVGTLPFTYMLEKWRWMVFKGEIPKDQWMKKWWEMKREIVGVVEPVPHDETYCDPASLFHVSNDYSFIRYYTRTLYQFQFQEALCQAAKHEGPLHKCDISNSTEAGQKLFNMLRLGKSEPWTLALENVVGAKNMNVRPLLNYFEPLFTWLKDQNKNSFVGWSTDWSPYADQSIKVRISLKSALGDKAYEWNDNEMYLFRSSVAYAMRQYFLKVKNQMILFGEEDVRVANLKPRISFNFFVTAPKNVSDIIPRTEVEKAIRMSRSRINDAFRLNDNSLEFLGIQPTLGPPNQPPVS
In data set [4] the target is T1, ACE2. The data set can be described thus: Comprehensive 2D ACE2 column/C18 column/TOFMS biochromatography screening. In kind it is binding. As to conditions: urine sample, LHQW extract or standard. The procedure, abridged: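 Stationary phase: His-tagged recombinant human ACE2 immobilised on MPTS/GMBS-modified silica, confirmed by pronase digestion and anti-ACE2 immunoblot. First dimension was the ACE2 column (10 × 2.0 mm, 5 μm) in 10 mmol/L ammonium acetate at 0.2 mL/min. Retained fractions went by alternating 10-port valve loops to a C18 column (0.1% formic acid/acetonitrile gradient, 0.4 mL/min) and then TOFMS.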
Target sequence in this assay (Q9BYF1 18-740): as above

Read-outs that look alike come from different tables or passages of the source.

With `C=CC1CNC(=S)O1` (racemic) [(R,S)-goitrin], the “Human in vivo exposure (in words)” value in data set [1] is on record as “higher human exposure”.
Take `O=C1c2cccc(O)c2C(=O)c2c(O)cc(CO)cc21` [Aloe-emodin (216), Aloe-emodin]: the “ACE2 inhibitory effect (in words)” value on ACE2 [2] (ACE2 Inhibitor Screening Kit) is “no inhibitory effect”. On ACE2 [3], the “ACE2 binding ability by SPR (in words)” value is recorded as “could also exhibit ACE2 binding activity”, the Rmax stood at 16.120 RU and the “χ^2” value amounted to 7.720.
For `N#C[C@H](O[C@@H]1O[C@H](CO[C@@H]2O[C@H](CO)[C@@H](O)[C@H](O)[C@H]2O)[C@@H](O)[C@H](O)[C@H]1O)c1ccccc1` [Amygdalin (33), Amygdalin], the “Retention on ACE2 biochromatography column (potential ACE2 binding)” value (“Retention” below) at ACE2 [4] is listed as “potential ACE2 binding activity”. Also, on ACE2 [3], the Rmax is recorded as 6.856 RU and the “χ^2” value came to 0.462.
Regarding `Cc1cc(O[C@@H]2OC(CO)[C@@H](O)C(O)C2O)c2c(c1)C(=O)c1cc(O)cc(O)c1C2=O` (stereo partly drawn) [Emodin 8-O-β-D-glucoside (195), Emodin 8-O-β-D-glucoside], the 50% inhibitory concentration (IC50) on ACE2 [2] (read-out: IC50 of ACE2 inhibition, ACE2 Inhibitor Screening Kit) was found to be 22.5 µM. Moreover, at ACE2 [3], the “ACE2 binding ability by SPR (in words)” value was “could also exhibit ACE2 binding activity”, the Rmax amounted to 16.930 RU, the “χ^2” value is recorded as 3.190 and the Kd amounted to 21.3 µM.
`C[C@@H]1O[C@@H](OC[C@H]2O[C@@H](OCCc3ccc(O)c(O)c3)[C@H](O)[C@@H](O)[C@@H]2OC(=O)/C=C/c2ccc(O)c(O)c2)[C@H](O)[C@H](O)[C@H]1O` [Forsythoside A (128), Forsythoside A]: the “Human in vivo exposure (in words)” value in data set [1] is “low in vivo exposure”. On ACE2 [4], the “Retention” value is on record as “potential ACE2 binding activity”. For the same compound, at ACE2 [2] (ACE2 Inhibitor Screening Kit), the “ACE2 inhibitory effect (in words)” value is on record as “have ACE2 inhibitory effects”. Besides, at ACE2 [3], the Rmax amounted to 21.490 RU, the “χ^2” value amounted to 5.280 and the Kd was determined as 15.8 µM.
`C[C@@H]1O[C@@H](OC[C@H]2O[C@@H](OCCc3ccc(O)c(O)c3)[C@H](O)[C@@H](OC(=O)/C=C/c3ccc(O)c(O)c3)[C@@H]2O)[C@H](O)[C@H](O)[C@H]1O` [Forsythoside I (104), Forsythoside I]: the “Human in vivo exposure (in words)” value in data set [1] was “low in vivo exposure”. Further, the “Retention” value at ACE2 [4] is given as “potential ACE2 binding activity”. Also, the “ACE2 inhibitory effect (in words)” value on ACE2 [2] (ACE2 Inhibitor Screening Kit) is reported as “have ACE2 inhibitory effects”. On ACE2 [3], the Rmax is on record as 19.020 RU, the “χ^2” value is recorded as 1.910 and the Kd amounted to 18.7 µM.
Turning to `CC1(C)[C@@H](O[C@H]2O[C@H](C(=O)O)[C@@H](O)[C@H](O)[C@H]2O[C@@H]2O[C@H](C(=O)O)[C@@H](O)[C@H](O)[C@H]2O)CC[C@]2(C)[C@H]3C(=O)C=C4[C@@H]5C[C@@](C)(C(=O)O)CC[C@]5(C)CC[C@@]4(C)[C@]3(C)CC[C@@H]12` [Glycyrrhizin (222), Glycyrrhizin], in data set [1], the “Human in vivo exposure (in words)” value was “high in vivo exposure concentrations”. In addition, the “Retention” value at ACE2 [4] is recorded as “potential ACE2 binding activity”. The “ACE2 inhibitory effect (in words)” value at ACE2 [2] (ACE2 Inhibitor Screening Kit, listed as Glycyrrhizin) is given as “poor inhibitory effect”. Moreover, at ACE2 [2] (ACE2 Inhibitor Screening Kit, listed as glycyrrhizin), the “ACE2 inhibitory effect (in words)” value is on record as “did not show significant peptidase inhibitory effects”. Further, on ACE2 [3], the Rmax is 9.614 RU and the “χ^2” value is 0.321.
In the case of `CC(C)C[C@H](N[C@@H](Cc1cncn1Cc1cc(Cl)cc(Cl)c1)C(=O)O)C(=O)O` [MLN-4760, reference compound], at ACE2 [4], the “Retention” value was “significant retention”. This compound yielded an IC50 against ACE2 [2] of 0.063 µM.
For `O=C(/C=C/c1ccc(O)c(O)c1)O[C@@H]1C[C@@](O)(C(=O)O)C[C@@H](O)[C@@H]1O` [Neochlorogenic acid (19), Neochlorogenic acid], on ACE2 [3], the Rmax turned out to be 6.894 RU, the “χ^2” value came out at 1.260 and the Kd is 7.88 µM.
On to `COc1cc(O)c2c(c1)C(=O)c1cc(C)cc(O)c1C2=O` [Physcion (230), Physcion], for which, on ACE2 [3], the “ACE2 binding ability by SPR (in words)” value is on record as “could also exhibit ACE2 binding activity”, the Rmax is on record as 18.390 RU and the “χ^2” value amounted to 1.630.
As for `N#C[C@H](O[C@@H]1O[C@H](CO)[C@@H](O)[C@H](O)[C@H]1O)c1ccccc1` [Prunasin (37), Prunasin], the “Retention” value at ACE2 [4] is on record as “potential ACE2 binding activity”. In addition, the “ACE2 inhibitory effect (in words)” value at ACE2 [2] (ACE2 Inhibitor Screening Kit) was “did not show significant peptidase inhibitory effects”. At ACE2 [3], the Rmax is 3.814 RU and the “χ^2” value was found to be 0.244.
For `O=c1c(O)c(-c2ccc(O)c(O)c2)oc2cc(O)cc(O)c12` [Quercetin (190), Quercetin], at ACE2 [3], the “ACE2 binding ability by SPR (in words)” value is “certain binding ability with ACE2”, the Rmax came to 12.780 RU and the “χ^2” value was determined as 1.580.
As to `O=C(O)c1cc(O)c2c(c1)C(=O)c1cccc(O)c1C2=O` [Rhein (226), Rhein], the “Human in vivo exposure (in words)” value in data set [1] (listed as Rhein) was “high exposure in human serum”. For the same compound, in data set [1] (listed as rhein), the “Human in vivo exposure (in words)” value is “relatively high”. Besides, the “Retention” value on ACE2 [4] is reported as “potential ACE2 binding activity”. Moreover, half-maximal inhibition against ACE2 [2] (IC50) was put at 18.3 µM. The “ACE2 inhibitory effect (in words)” value at ACE2 [2] (ACE2 Inhibitor Screening Kit) is “best ACE2 inhibitory effect”. Further, on ACE2 [3], the Rmax came out at 13.200 RU and the “χ^2” value is 0.669.
For `C[C@@H]1O[C@@H](OC[C@H]2O[C@@H](Oc3c(-c4ccc(O)c(O)c4)oc4cc(O)cc(O)c4c3=O)[C@H](O)[C@@H](O)[C@@H]2O)[C@H](O)[C@H](O)[C@H]1O` [Rutin (124), Rutin], at ACE2 [4], the “Retention” value is “potential ACE2 binding activity”. On ACE2 [3], the “ACE2 binding ability by SPR (in words)” value is listed as “certain binding ability with ACE2”, the Rmax is 12.770 RU and the “χ^2” value was found to be 1.290.
Turning to `CN[C@@H](C)[C@H](O)c1ccccc1` [ephedrine], the “Human in vivo exposure (in words)” value in data set [1] is on record as “higher human exposure”.
`C[C@@H]1O[C@@H](OC[C@H]2O[C@@H](OCCc3ccc(O)c(O)c3)[C@H](O)[C@@H](O)[C@@H]2O)[C@H](O)[C@H](O)[C@H]1O` [forsythoside E]: the “ACE2 inhibitory effect (in words)” value on ACE2 [2] (ACE2 Inhibitor Screening Kit) is “no ACE2 inhibitory activities”.
For `CN[C@@H](C)[C@@H](O)c1ccccc1` [pseudoephedrine], the “Human in vivo exposure (in words)” value in data set [1] was “higher human exposure”.
Consider `C[C@@H]1O[C@@H](Oc2c(-c3ccc(O)c(O)c3)oc3cc(O)cc(O)c3c2=O)[C@H](O)[C@H](O)[C@H]1O` [quercitrin], for which the “Human in vivo exposure (in words)” value in data set [1] was “higher human exposure”.
Regarding `OC[C@H]1O[C@@H](OCCc2ccc(O)cc2)[C@H](O)[C@@H](O)[C@@H]1O` [salidroside], the “Human in vivo exposure (in words)” value in data set [1] was “higher human exposure”.
Forsythoside B [Forsythoside B (125)]: the “ACE2 inhibitory effect (in words)” value on ACE2 [2] (ACE2 Inhibitor Screening Kit) was “have ACE2 inhibitory effects”. Further, on ACE2 [3], the “ACE2 binding ability by SPR (in words)” value is listed as “low binding activity”, the Rmax stood at 10.620 RU and the “χ^2” value came to 0.328.
forsythin: the “ACE2 inhibitory effect (in words)” value at ACE2 [2] (ACE2 Inhibitor Screening Kit) is on record as “no ACE2 inhibitory activities”.
